This note sets out measurements from ChEMBL document CHEMBL3612039, “Design, synthesis and evaluation of novel polypharmacological antichlamydial agents” (Eur J Med Chem, 2015).

Series [1] deals with Chlamydia trachomatis. The series is described as follows: Antichlamydial activity against Chlamydia trachomatis L2 serovar VR-902B infected in human HeLa cells assessed as growth inhibition at 50 uM after 24 to 48 hrs by microscopic analysis in presence of iron sulfate. It counts as functional, organism-based.
In series [2] the test system is Yersinia pseudotuberculosis. Description: Inhibition of type 3 secretion system in Yersinia pseudotuberculosis at 100 uM by yopE luciferase reporter gene assay. The method in brief:
(§1)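 T3S inhibition in bacterial cultures measured with a yopE luciferase reporter gene. Compound used in two-fold dilutions from 100 to 12,5 at 1% final DMSO. Result given as percent inhibition relative to 1% DMSO-treated controls.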
A general note: In a reporter assay the amount or activity of a reporter protein is the signal.

The subject of series [3] is Yersinia pseudotuberculosis. The series is described as follows: Inhibition of phosphatase activity of secreted YopH in Yersinia pseudotuberculosis at 12 to 100 uM by orthogonal assay. The method in brief:
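Orthogonal test of T3S inhibition in bacterial cultures that reads the phosphatase activity of secreted YopH effector protein. Compound used in two-fold dilutions from 100 to 12,5 at 1% final DMSO. Result given as percent inhibition relative to 1% DMSO-treated controls.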

A short description of series [4]: Cytotoxicity against human HeLa cells assessed as cell viability at 50 uM after 48 hrs by resazurin based fluorescence assay. As to conditions: read-out: Activity. Background: The colour change of resazurin is a common sign of viable cells or microbes.
Series [5] deals with Yersinia pseudotuberculosis. The series is described as follows: Antimicrobial activity against Yersinia pseudotuberculosis after 20 hrs. The series is classed as functional. The method in brief: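 Overnight culture diluted into Mueller Hinton broth containing compound at 100, 50, 25 or 12, incubated 37 °C for 20 h; bacterial growth scored by visual inspection to give minimum inhibitory concentration.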

For a further series, the system named is Chlamydia pneumoniae. Description: Antichlamydial activity against Chlamydia pneumoniae T45 infected in human HeLa cells assessed as growth inhibition at 50 uM after 24 to 48 hrs by microscopic analysis. It counts as functional.
For series [6], the system named is Chlamydia trachomatis. The series is described as follows: Antichlamydial activity against Chlamydia trachomatis L2 serovar VR-902B infected in human HeLa cells assessed as growth inhibition at 50 uM after 24 to 48 hrs by microscopic analysis. The series is classed as functional.
Series [7] relates to Yersinia pseudotuberculosis. Description: Inhibition of type 3 secretion system in Yersinia pseudotuberculosis by yopE luciferase reporter gene assay. The method in brief:
as §1

Series [8] is described as follows: Aqueous solubility of the compound. As to conditions: buffer. It counts as physicochemical.

Activity calls are given as the source filed them.

`Cc1cc(NS(=O)(=O)c2ccc(NC(=O)c3sc4cc(Cl)ccc4c3Cl)cc2)no1`: in the series with Chlamydia trachomatis [1], the “growth inhibition (GI)” value is “Active”. Besides, the inhibition entry in series [2] and in [3] was “inactive” throughout.

Regarding `Cc1cc(NS(=O)(=O)c2ccc(NC(=O)/C=C/c3ccc(C(=O)N/N=C/c4cc(Cl)cc(Cl)c4O)cc3)cc2)no1`, the viability at 48 h, 50 µM in [4] is more than 70%. Besides, the MIC (as a rule, the smallest concentration in the dilution series that meets the test's criterion for growth inhibition) in series [5] was more than 100 µM. Moreover, the inhibition (in general, the relative decrease from the control value, in per cent) in the series with Chlamydia pneumoniae is “inactive”. Further, the inhibition at 50 µM in the series on Chlamydia trachomatis [6] came to 14.6%. The inhibition entry in series [7] was “Dose-dependent effect”.

As to `Cc1cc(NS(=O)(=O)c2ccc(NC(=S)NCc3ccccc3O)cc2)no1`, the viability at 48 h, 50 µM in series [4] was more than 70%. The same compound showed an MIC in series [5] of more than 100 µM. The inhibition entry in the series on Chlamydia pneumoniae and in the series on Chlamydia trachomatis [6] was “inactive” in each case.

With `Cc1cc(NS(=O)(=O)c2ccc(C(=O)N/N=C/c3cc(Cl)cc(Cl)c3O)cc2)no1`, the viability at 48 h, 50 µM in series [4] is more than 70%. In addition, the MIC in series [5] was more than 100 µM. Moreover, the inhibition entry with Chlamydia pneumoniae is “inactive”. The inhibition at 50 µM in the series on Chlamydia trachomatis [6] came to 24.2%. In series [7], the inhibition entry was “Dose-dependent effect”.

Turning to `Cc1cc(NS(=O)(=O)c2ccc(NC(=S)NC3CCCCC3)cc2)no1`, the viability at 48 h, 50 µM in series [4] is more than 70%. This compound also displayed a minimum inhibitory concentration (MIC) in series [5] of more than 100 µM. Also, the inhibition entry in the series on Chlamydia pneumoniae is “inactive”. The inhibition at 50 µM in the series with Chlamydia trachomatis [6] came to 26.9%.

With `Cc1cc(NS(=O)(=O)c2ccc(NC(=O)/C=C/c3ccc(C(=O)N/N=C/c4cccc(F)c4O)cc3)cc2)no1`, in [4], the viability at 48 h, 50 µM is more than 70%. In addition, in series [5], the MIC was more than 100 µM. Moreover, the inhibition entry with Chlamydia pneumoniae was “inactive”. Also, the inhibition at 50 µM in the series with Chlamydia trachomatis [6] came out at 33.4%. Also, the inhibition result in [7] is “Dose-dependent effect”.

As to `CCN(CC)c1ccc(/C=N/NC(=O)c2ccc(S(=O)(=O)Nc3cc(C)on3)cc2)c(O)c1`, in series [4], the viability at 48 h, 50 µM was more than 70%. The compound also registered an MIC in [5] of more than 100 µM. In addition, in the series on Chlamydia trachomatis [1], the “growth inhibition (GI)” value was “inactive”. In addition, the inhibition at 50 µM was 100% with Chlamydia pneumoniae and 83% in the series with Chlamydia trachomatis [6]. Besides, the inhibition entry in series [7] was “Dose-dependent effect”.

On to `Cc1cc(NS(=O)(=O)c2ccc(NC(=S)Nc3ccc(O)cc3)cc2)no1`, for which, in series [4], the viability at 48 h, 50 µM is more than 70%. Moreover, the MIC in series [5] is more than 100 µM. In the series with Chlamydia pneumoniae, the inhibition at 50 µM is 60.8%. Besides, the inhibition result in the series on Chlamydia trachomatis [6] is “inactive”.

As for `Cc1cc(NS(=O)(=O)c2ccc(NC(=O)Nc3ccc(O)cc3)cc2)no1`, the viability at 48 h, 50 µM in series [4] is more than 70%. Moreover, the MIC in series [5] is more than 100 µM. In addition, in the series with Chlamydia pneumoniae, the inhibition entry was “inactive”. In addition, the inhibition at 50 µM with Chlamydia trachomatis [6] came to 9.6%.

Consider `Cc1cc(NS(=O)(=O)c2ccc(NC(=O)/C=C/c3ccc(C(=O)N/N=C/c4cc(Br)ccc4O)cc3)cc2)no1`, for which the viability at 48 h, 50 µM in series [4] was more than 70%. Moreover, the MIC in series [5] was more than 100 µM. The inhibition result in the series on Chlamydia pneumoniae is “inactive”. The inhibition at 50 µM with Chlamydia trachomatis [6] was determined as 21.5%. In addition, the inhibition result in series [7] is “Dose-dependent effect”.

Take `Cc1cc(NS(=O)(=O)c2ccc(C(=O)N/N=C/c3ccc(O)cc3O)cc2)no1`: in series [4], the viability at 48 h, 50 µM was more than 70%. Also, the MIC in series [5] is more than 100 µM. Also, in the series with Chlamydia pneumoniae, the inhibition result is “inactive”. The inhibition at 50 µM with Chlamydia trachomatis [6] turned out to be 47.4%. Further, in series [7], the inhibition result is “Dose-dependent effect”.

For the compound `Cc1cc(NS(=O)(=O)c2ccc(NC(S)=NCc3ccccc3)cc2)no1`, the viability at 48 h, 50 µM in series [4] was more than 70%. Besides, the MIC in [5] was more than 100 µM. In the series with Chlamydia pneumoniae, the inhibition result is “inactive”. Also, the inhibition at 50 µM in the series on Chlamydia trachomatis [6] worked out at 26.9%.

In the case of `Cc1cc(NS(=O)(=O)c2ccc(C(=O)N/N=C/c3cc(Br)cc(Br)c3O)cc2)no1`, the viability at 48 h, 50 µM in series [4] was more than 70%. In addition, the MIC in series [5] is more than 100 µM. Also, the “growth inhibition (GI)” value in the series on Chlamydia trachomatis [1] was “inactive”. In addition, the inhibition at 50 µM with Chlamydia pneumoniae worked out at 99.4%; with Chlamydia trachomatis [6], 65.2%. In [2], the inhibition result was “Active”. Also, the inhibition entry in series [7] is “Dose-dependent effect”.

Regarding `Cc1cc(NS(=O)(=O)c2ccc(NC(=O)NCc3ccccc3O)cc2)no1`, the viability at 48 h, 50 µM in series [4] is more than 70%. For the same compound, in [5], the MIC was more than 100 µM. Besides, the inhibition result in the series on Chlamydia pneumoniae and in the series on Chlamydia trachomatis [6] was “inactive” in each case.

In [5], `CCN(CC)c1ccc(/C=N/NC(=O)c2ccc(/C=C/C(=O)Nc3ccc(S(=O)(=O)Nc4cc(C)on4)cc3)cc2)c(O)c1` showed an MIC of more than 100 µM. The inhibition at 50 µM came out at 22.4% in the series with Chlamydia pneumoniae and 28% in the series on Chlamydia trachomatis [6]. In addition, the inhibition entry in series [7] was “Dose-dependent effect”. For the same compound, the solubility result in series [8] was “Insoluble”.

In the case of `Cc1cc(NS(=O)(=O)c2ccc(NC(=O)NC3CCCCC3)cc2)no1`, in [4], the viability at 48 h, 50 µM is more than 70%. For the same compound, the MIC in series [5] was more than 100 µM. Further, the inhibition result in the series on Chlamydia pneumoniae is “inactive”. In the series with Chlamydia trachomatis [6], the inhibition at 50 µM turned out to be 14.8%.

For `Cc1cc(NS(=O)(=O)c2ccc(NC(=O)NCc3ccccc3)cc2)no1`, the viability at 48 h, 50 µM in series [4] is more than 70%. Moreover, the MIC in series [5] is more than 100 µM. Moreover, the inhibition entry in the series on Chlamydia pneumoniae was “inactive”. Moreover, the inhibition at 50 µM in the series with Chlamydia trachomatis [6] amounted to 18.5%.
